Test results taken from ChEMBL document CHEMBL1152958 (Bioorg Med Chem, 2009).

Experiments:
[1] = molecular target: T1, Polyunsaturated fatty acid 5-lipoxygenase (Homo sapiens) (UniProt P09917); assay: Inhibition of 5LOX-mediated LTB4 formation in stimulated human polymorphonuclear leukocytes at 8 uM
T1 sequence (whole entry): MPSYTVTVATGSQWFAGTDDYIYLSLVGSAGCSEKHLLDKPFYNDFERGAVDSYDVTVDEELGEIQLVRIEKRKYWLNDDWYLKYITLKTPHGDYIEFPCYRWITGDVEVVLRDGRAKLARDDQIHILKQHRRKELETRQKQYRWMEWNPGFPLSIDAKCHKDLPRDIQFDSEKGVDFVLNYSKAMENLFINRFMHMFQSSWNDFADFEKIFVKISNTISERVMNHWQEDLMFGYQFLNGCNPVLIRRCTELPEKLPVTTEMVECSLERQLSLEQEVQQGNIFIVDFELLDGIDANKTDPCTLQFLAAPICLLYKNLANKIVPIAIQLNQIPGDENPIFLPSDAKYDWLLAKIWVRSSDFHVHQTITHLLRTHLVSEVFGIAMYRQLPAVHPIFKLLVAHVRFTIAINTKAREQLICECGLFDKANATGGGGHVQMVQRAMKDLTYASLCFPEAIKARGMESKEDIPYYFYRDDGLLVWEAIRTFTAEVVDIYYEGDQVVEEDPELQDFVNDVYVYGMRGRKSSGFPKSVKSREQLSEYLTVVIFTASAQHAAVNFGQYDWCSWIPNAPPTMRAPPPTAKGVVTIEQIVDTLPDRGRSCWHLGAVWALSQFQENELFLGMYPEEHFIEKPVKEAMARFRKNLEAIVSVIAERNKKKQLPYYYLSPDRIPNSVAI
Summary of the method: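 5-LOX-mediated LTB4 formation was measured in stimulated human polymorphonuclear leukocytes in 96-well format. […] For IC50, at least 3 concentrations were tested in at least 3 independent experiments, each in duplicate, and IC50 was derived from a semilogarithmic dose plot. Results are given as means ± S.D.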

[2] = molecular target: T2, Polyunsaturated fatty acid 5-lipoxygenase (Homo sapiens, UniProt P09917); assay: Inhibition of 5LOX-mediated LTB4 formation in stimulated human polymorphonuclear leukocytes
T2 sequence (P09917 whole entry): T1 sequence (whole entry)
Summary of the method: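 5-LOX-mediated LTB4 formation was measured in stimulated human polymorphonuclear leukocytes in 96-well format. For IC50, at least 3 concentrations were tested in at least 3 independent experiments, each in duplicate, and IC50 was derived from a semilogarithmic dose plot. Results are given as means ± S.D.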

[3] = molecular target: T3, Prostaglandin G/H synthase 2 (Ovis aries, UniProt P79208); assay: Inhibition of COX2 in sheep placental vesicle by enzyme immunoassay
T3 sequence (P79208 whole entry): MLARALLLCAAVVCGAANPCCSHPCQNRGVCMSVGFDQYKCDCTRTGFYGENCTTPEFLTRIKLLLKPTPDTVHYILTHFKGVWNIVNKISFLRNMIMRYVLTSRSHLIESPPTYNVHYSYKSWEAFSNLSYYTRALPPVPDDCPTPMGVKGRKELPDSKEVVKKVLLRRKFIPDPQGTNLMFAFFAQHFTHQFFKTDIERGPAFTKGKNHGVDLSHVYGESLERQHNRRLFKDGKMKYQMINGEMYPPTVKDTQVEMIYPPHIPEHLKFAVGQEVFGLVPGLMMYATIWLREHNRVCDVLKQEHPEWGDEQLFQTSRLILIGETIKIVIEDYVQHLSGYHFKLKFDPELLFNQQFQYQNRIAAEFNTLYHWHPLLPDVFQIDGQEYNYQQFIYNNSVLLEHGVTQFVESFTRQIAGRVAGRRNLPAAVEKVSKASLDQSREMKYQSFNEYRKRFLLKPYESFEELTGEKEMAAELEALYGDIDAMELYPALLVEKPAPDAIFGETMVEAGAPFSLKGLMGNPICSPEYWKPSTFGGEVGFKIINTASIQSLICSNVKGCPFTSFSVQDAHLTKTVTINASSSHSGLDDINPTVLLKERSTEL

[4] = molecular target: T4, Prostaglandin G/H synthase 1 (Ovis aries, UniProt P05979); assay: Inhibition of COX1 in ram seminal vesicle by enzyme immunoassay
T4 sequence (P05979 whole entry): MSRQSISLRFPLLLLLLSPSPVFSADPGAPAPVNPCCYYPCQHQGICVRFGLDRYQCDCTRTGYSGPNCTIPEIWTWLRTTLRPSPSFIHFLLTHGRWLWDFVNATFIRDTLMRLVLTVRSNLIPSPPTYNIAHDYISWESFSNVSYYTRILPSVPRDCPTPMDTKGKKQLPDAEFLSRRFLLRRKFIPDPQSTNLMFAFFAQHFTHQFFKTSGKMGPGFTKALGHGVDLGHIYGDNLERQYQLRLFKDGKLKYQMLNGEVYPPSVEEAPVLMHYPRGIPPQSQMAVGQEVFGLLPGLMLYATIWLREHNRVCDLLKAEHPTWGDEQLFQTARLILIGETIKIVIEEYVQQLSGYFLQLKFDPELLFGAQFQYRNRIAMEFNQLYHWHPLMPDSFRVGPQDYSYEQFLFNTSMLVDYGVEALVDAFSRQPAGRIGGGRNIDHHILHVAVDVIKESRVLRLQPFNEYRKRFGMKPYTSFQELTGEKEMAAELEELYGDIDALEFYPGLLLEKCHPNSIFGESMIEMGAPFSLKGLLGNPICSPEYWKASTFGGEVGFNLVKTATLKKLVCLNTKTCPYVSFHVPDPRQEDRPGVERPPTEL
Summary of the method: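 PGE2, the main arachidonic acid metabolite, was quantified by competitive enzyme immunoassay.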

[5] = molecular target: T5, Prostaglandin G/H synthase 2 (Ovis aries) (UniProt P79208); assay: Inhibition of COX2 in sheep placental vesicle at 8 uM by enzyme immunoassay
T5 sequence (whole entry): T3 sequence (P79208 whole entry)

[6] = molecular target: T6, Prostaglandin G/H synthase 1 (Ovis aries) (UniProt P05979); assay: Inhibition of COX1 in ram seminal vesicle at 8 uM by enzyme immunoassay; type: tissue-based
T6 sequence (whole entry): T4 sequence (P05979 whole entry)

Row | Compound | inhibition [1] | IC50 ([2]; read-out: IC50) | IC50 ([3]; read-out: IC50) | IC50 ([4]; read-out: IC50) | inhibition [5] | inhibition [6] | IC50 [2] | IC50 [3] | IC50 [4]
1 | C=CCc1ccc(O)c(-c2ccc(OC)c(/C=C/C)c2)c1 | 99.3% | 2.1 µM | 0.2 µM | 0.7 µM | 81.5% | 80.5% |  |  | 
2 | C=CCc1ccc(O)c(-c2ccc(O)c(/C=C/C)c2)c1 | 100% | 1 µM | 2.7 µM | 0.6 µM | 75.1% | 84.8% |  |  | 
3 | CCCc1ccc(O)c(-c2ccc(OC)c(CCC)c2)c1 | 97.1% | 1.4 µM |  | 7.7 µM | 11.6% | 56.5% |  |  | 
4 | CCCc1ccc(O)c(-c2ccc(O)c(CCC)c2)c1 | 99.9% | 1.7 µM | 2.1 µM | 0.8 µM | 81.6% | 89.6% |  |  | 
5 | C=CCc1ccc(O)c(-c2ccc(O)c(CC=C)c2)c1 [HONOKIOL] | 94% | 4.2 µM | 2.1 µM | 1.8 µM | 88.3% | 91% |  |  | 
6 | C=CCc1ccc(O)c(-c2ccc(OC)c(/C=C\C)c2)c1 | 99.9% | 1.1 µM | 0.9 µM | 2.8 µM | 62.7% | 68.6% |  |  | 

The next lines start with the values.

Row | inhibition [1] | IC50 ([2]; read-out: IC50) | IC50 ([3]; read-out: IC50) | IC50 ([4]; read-out: IC50) | inhibition [5] | inhibition [6] | IC50 [2] | IC50 [3] | IC50 [4] | Compound
7 | 27.8% | 15 µM | 7.7 µM | 11.4 µM | 47.8% | 45.1% |  |  |  | C=CCc1ccc(OC)c(-c2ccc(OC)c(CC=C)c2)c1
8 |  |  |  |  |  |  | Not Active | Not Active | Not Active | COc1ccc(-c2cc(CC3CO3)ccc2O)cc1CC1CO1 (centres undefined)
9 | 76.3% | 2.2 µM | 4.9 µM |  | 56.3% | 18% |  |  |  | C=CCc1ccc(OC(C)=O)c(-c2ccc(OC)c(CC=C)c2)c1
10 | 64.9% | 4.5 µM |  |  | 13.8% | 6.8% |  |  |  | C=CCc1ccc(OC(C)=O)c(-c2ccc(OC(C)=O)c(CC=C)c2)c1
11 | 24.4% |  | 6.9 µM | > 20 µM | 49.4% | 27.3% |  |  |  | CCCc1ccc(OC)c(-c2ccc(OC)c(CCC)c2)c1
12 | 96.4% | 1.5 µM | 0.06 µM | 0.1 µM | 95.3% | 90.8% |  |  |  | C=CCc1ccc(O)c(-c2ccc(OC)c(CC=C)c2)c1 [METHYLHONOKIOL]
